Measurements: paper PMC4755300 (European journal of medicinal chemistry, 2015)

Legend:
[1] = Fluorescence spectroscopy; assay type: physicochemical; settings: with respect to quinine sulfate
Outline: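 Excitation and emission spectra were recorded on the free base in EtOH (per table footnote) or in CHCl3. Fluorescence quantum yield was calculated relative to quinine sulfate.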

σ1 receptor = σ1 receptor (Cavia porcellus, UniProt Q60492); assay: σ1 receptor radioligand competition binding; parameters: species or system guinea pig; settings: for σ1 versus σ2 receptor selectivity: ratio of σ2 and σ1 Ki
Sequence of σ1 receptor (Q60492 whole entry): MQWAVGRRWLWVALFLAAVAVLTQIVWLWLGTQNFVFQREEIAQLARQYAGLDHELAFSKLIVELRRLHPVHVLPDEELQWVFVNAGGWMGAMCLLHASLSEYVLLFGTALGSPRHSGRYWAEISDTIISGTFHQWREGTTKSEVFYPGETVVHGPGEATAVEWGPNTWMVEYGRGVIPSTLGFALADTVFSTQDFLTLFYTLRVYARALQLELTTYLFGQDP

[2] = biological target: human σ1 receptors in MCF7σ1 cells (Homo sapiens, UniProt Q99720); assay: Flow cytometry displacement of fluorescent tracers 5 or 6 in MCF7σ1 cells; assay type: binding; settings: for concentration at which the cellular fluorescence signal reaches a plateau: MCF7 cell lines, 45 and 75 min incubation, flow cytometry; for effect on fluorescent signal by tracers 5 and 6 (100 nM): MCF7σ1 cells, masking compound at 10 µM
Sequence of human σ1 receptors in MCF7σ1 cells (Q99720 whole entry): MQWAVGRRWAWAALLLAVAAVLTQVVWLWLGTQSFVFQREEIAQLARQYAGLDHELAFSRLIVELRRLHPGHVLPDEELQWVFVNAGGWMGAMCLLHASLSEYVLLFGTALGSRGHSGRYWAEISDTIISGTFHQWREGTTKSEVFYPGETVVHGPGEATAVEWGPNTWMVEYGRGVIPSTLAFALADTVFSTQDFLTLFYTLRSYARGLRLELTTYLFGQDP

ARPE19 cells [3] = assay: Confocal imaging of ARPE19 cells labeled with compound 9; assay type: cell-based, human; settings: PB190 100 µM pretreatment 40 min
Outline: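 ARPE19 cells were grown in DMEM with 10% FBS and 1% penicillin-streptomycin under 5% CO2. Treatment and imaging were done in HBSS. Control wells were pretreated with PB190 100 µM for 40 min. Cells then received test compound 0.5 µM for 40 min and were rinsed twice in HBSS. Laser confocal imaging used a 60X oil objective, excitation 408 nm and emission detection 525 nm.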

σ2 receptor = biological target: T1, σ2 receptor (Rattus norvegicus, UniProt Q5U3Y7); assay: σ2 receptor radioligand competition binding, [3H]-DTG with 1 µM
T1 sequence (Q5U3Y7 1-176): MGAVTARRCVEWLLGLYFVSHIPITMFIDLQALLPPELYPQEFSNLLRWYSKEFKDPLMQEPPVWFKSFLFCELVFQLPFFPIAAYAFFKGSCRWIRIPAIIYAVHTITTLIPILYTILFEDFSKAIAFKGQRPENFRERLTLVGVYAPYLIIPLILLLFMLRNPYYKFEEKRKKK

ARPE19 cells [4] = assay: MTT cell viability assay, paraquat toxicity in ARPE19 cells; assay type: cell-based, human; settings: 1 mM paraquat, 24 h
MCF7wt cells = assay: Flow cytometry of fluorescent tracers 5 or 6 in MCF7wt cells; assay type: cell-based, human; settings: masking compound at 10 µM
Outline: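 Parental MCF7 cells were grown in high-glucose DMEM with 10% FBS and 1% penicillin-streptomycin at 37 °C. […] Cells were washed twice in PBS, detached 10 min at 37 °C, pelleted and resuspended in PBS. Flow cytometry used a 530 nm band pass filter, 50,000 events per analysis.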

SMILES | QY CHCl3 (fluorescence quantum yield) [1] | QY EtOH (fluorescence quantum yield) [1] | σ1 versus σ2 receptor selectivity (σ1 receptor) [fold] | concentration at which the cellular fluorescence signal reaches a plateau [2] [nM] | effect on fluorescent signal by tracers 5 or 6 (100 nM) (MCF7wt cells) | effect on fluorescent signal by tracers 5 and 6 (100 nM) [2] | other results
CC1CCN(CCCCC2CCCc3cc(OCCCCCCN4C(=O)c5ccc(N(C)C)cc5C4=O)ccc32)CC1 (stereo not drawn) [Compound 5, 5-(Dimethylamino)-2-(6-((5-(4-(4-methylpiperidin-1-yl)butyl)-5,6,7,8-tetrahydronaphthalen-2-yl)oxy)hexyl)isoindoline-1,3-dione] | 0.5 | 0.02 | 10 | 100 |  |  | 
COc1ccc2c(c1)CCCC2CCCCN1CCC(C)CC1 (stereo not drawn) [PB190, 4-methyl-1-[4-(6-methoxy-1,2,3,4-tetrahydronaphthalen-1-yl)butyl]piperidine] |  |  |  |  |  |  | effect on labeling by compound 9 when cells prelabeled (ARPE19 cells [3]): Lower intensity of labeling
CN(C)c1ccc2c(c1)C(=O)N(CCCCCCOc1cccc3c1CCCC3CCC(=O)N1CCN(C3CCCCC3)CC1)C2=O (stereo not drawn) [Compound 9, 2-(6-((5-(3-(4-Cyclohexylpiperazin-1-yl)-3-oxopropyl)-5,6,7,8-tetrahydronaphthalen-1-yl)oxy)hexyl)-5-(dimethylamino) isoindole-1,3-dione] | 0.4 | 0.02 | 3 |  |  |  | Ki (σ2 receptor): 38.4 ± 10.9 nM; σ2 receptor affinity higher than that of the lead compound (σ2 receptor; 9 vs 1): 5 fold; cytoprotection against paraquat-mediated toxicity (MTT viability) (ARPE19 cells [4]): protects against such toxicity; Ki (σ1 receptor): 13.1 ± 5.02 nM
CC1CCN(CCCCc2cccc3cc(OCCCCCCN4C(=O)c5ccc(N(C)C)cc5C4=O)ccc23)CC1 [Compound 6, 5-(Dimethylamino)-2-{6-[(5-(4-(4-methylpiperidin-1-yl)butyl)naphthalen-2-yl)oxy]hexyl}isoindole-1,3-dione] | 0.4 | 0.02 | 10 | 100 |  |  | decrease of σ2 affinity in comparison to the lead compound (σ2 receptor; 6 vs PB212): 2.5 fold
COc1cc2c(cc1OC)CN(CCCN1CCc3c(OC)cccc3C1=O)CC2 [Compound 10, 2-(3-(6,7-dimethoxy-3,4-dihydroisoquinolin-2(1H)-yl)propyl)-5-methoxy-3,4-dihydroisoquinolin-1(2H)-one, reference compound] |  |  |  |  | no change | only slightly decreased | 
CC(C)=CCN1CC[C@]2(C)c3cc(O)ccc3C[C@H]1[C@H]2C [(+)-Pentazocine, reference compound] |  |  |  |  | no change | strongly decreased | 
